Values after ≈ are worked out from the molar mass of the structure shown.
Tests used:
[1] = Permeability of the compound in pH 7.4 Prisma HT buffer at 100 uM incubated for 4 hrs by PAMPA-BBB assay method
[2] = Selectivity index, ratio of CC50 for human HepG2 cells to EC50 for antileishmanial activity against Leishmania donovani MHOM/IN/00/DEVI promastigotes; type: toxicity; details: read-out: Ratio CC50/EC50
[3] = test system: Trypanosoma brucei brucei; test: Selectivity index, ratio of EC50 for antitrypanosomal activity against blood stream form of wild type Trypanosoma brucei brucei S427 trypomastigotes to EC50 for antitrypanosomal activity against blood stream form of Trypanosoma brucei brucei S427 trypomastigotes overexpressing NTR1; type: functional
[4] = test system: Leishmania infantum; test: Antileishmanial activity against Leishmania infantum MHOM/MA/67/ITMAP-263 axenic amastigotes assessed as inhibition of parasitic metabolic activity incubated for 48 hrs by steady Glow reagent based luminescence assay; type: functional, organism-based; details: MHOM/MA/67/ITMAP-263, 48 h
Outline: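 Luciferase-expressing promastigotes were acidified (pH 5.4, 24 h, 24 °C) and then held 24 h at 37 °C to give axenic amastigotes. These were used at 2×10⁶/mL with compound (DMSO <0.5%), in duplicate, for 48 h at 37 °C. Luciferase luminescence was read. EC50 came from non-linear regression, as the mean of three independent experiments.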

[5] = test system: Leishmania donovani; test: Antileishmanial activity against Leishmania donovani MHOM/IN/00/DEVI promastigotes assessed as inhibition of parasitic metabolic activity measured after 72 hrs by MTT assay; type: functional, organism-based
Outline: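 Log-phase promastigotes at 10⁶/mL were grown in Schneider's medium with 20% FCS at 27 °C. Compound was added from DMSO stock (final <0.5% v/v), in duplicate, for 72 h. Metabolic activity was read by MTT (4 h, 27 °C) and absorbance at 570 nm. EC50 came from non-linear dose-response regression, as the mean of ≥3 independent experiments.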

[6] = Toxicity in Swiss mouse assessed as lesions on lung at 100 mg/kg, po administered once daily for 5 days; type: organism-based; details: in vivo, 120 h, time 5 day
Outline: (§1)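 Four mice received compound at 100 mg/kg by oral gavage once daily for 5 days, followed by a follow-up period.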

[7] = Tmax in Swiss mouse at 100 mg/kg, po by LC-MS/MS analysis; type: ADME, organism-based; details: in vivo
Outline: (§2)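 Mice were given oral doses of 100 mg/kg. Plasma Cmax, Tmax, half-life, AUC0-inf and clearance were derived from this.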

[8] = test system: Trypanosoma brucei brucei; test: Antitrypanosomal activity against blood stream form of wild type Trypanosoma brucei brucei S427 trypomastigotes assessed as inhibition of parasite growth; type: functional, organism-based
Outline: (§3)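 Bloodstream-form single marker S427 (T7RPOL TETR NEO) grown at 37 °C in HMI9-T with 2.5 µg/mL G418. The NTR1-overexpressing line is additionally kept in 2.5 µg/mL phleomycin and induced with 1 µg/mL tetracycline 48 h before testing.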

[9] = Toxicity in Swiss mouse assessed as lesions on liver at 100 mg/kg, po administered once daily for 5 days; type: organism-based; details: in vivo, 120 h, time 5 day; outline: as §1
[10] = Toxicity in Swiss mouse assessed as lesions on brain at 100 mg/kg, po administered once daily for 5 days; type: organism-based; details: in vivo, 120 h, time 5 day; outline: as §1
[11] = Clearance in Swiss mouse at 100 mg/kg, po by LC-MS/MS analysis; type: ADME, organism-based; details: in vivo; outline: as §2
[12] = Microsomal stability in CD-1 mouse liver microsomes assessed as half life in presence of NADP measured up to 40 mins by LC-MS analysis; type: ADME, Microsome
Outline: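 Compound was incubated in duplicate with female CD-1 mouse microsomes at 37 °C in 50 mM phosphate, pH 7.4. An NADP-regenerating system was present (MgCl₂ 5 mM, NADP 1 mM, G6PDH 0.4 U/mL, G6P 5 mM).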

[13] = Cytotoxicity against human HepG2 cells assessed as reduction in cell viability after 72 hrs by MTT assay; type: cell-based
Outline: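 MTT was applied at 0.5 mg/mL for 2 h, formazan was dissolved in DMSO, and absorbance read at 570 nm with a 630 nm reference. Doxorubicin was the positive control. CC50 was taken from the dose-response curve, as the mean of three experiments.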

[14] = test system: Trypanosoma brucei brucei; test: Potency index, ratio of nifurtimox EC50 to compound EC50 for antitrypanosomal activity against blood stream form of wild type Trypanosoma brucei brucei S427 trypomastigotes; type: functional
[15] = test system: Trypanosoma brucei brucei; test: Antitrypanosomal activity against bloodstream form Trypanosoma brucei brucei AnTat 1.9 trypomastigotes assessed as reduction in parasite viability incubated for 69 hrs by Alamar Blue dye based assay; type: functional, organism-based; details: AnTat 1.9, 69 h
Outline: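 BSF parasites were cultured in MEM/Baltz medium with 20% heat-inactivated horse serum, mercaptoethanol, L-cysteine and bathocuproine, at 37 °C and 5% CO₂. Cells were seeded at 2000 parasites/100 µL with compound from DMSO, in duplicate, for 69 h. Alamar Blue was added for 5 h and fluorescence read (ex 530/em 590 nm). EC50 came from non-linear regression over three independent experiments.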

[16] = Selectivity index, ratio of CC50 for human HepG2 cells to EC50 for antileishmanial activity against Leishmania infantum MHOM/MA/67/ITMAP-263 axenic amastigotes; type: toxicity; details: read-out: Ratio CC50/EC50
[17] = AUC (0 to infinity) in Swiss mouse at 100 mg/kg, po by LC-MS/MS analysis; type: ADME, organism-based; design: time infinity, route oral, dose 100 mg/kg; details: in vivo; outline: as §2
[18] = Toxicity in orally dosed Swiss mouse administered once daily for 5 days; type: organism-based; details: in vivo, po, time 5 day; outline: as §1
[19] = Selectivity index, ratio of CC50 for human HepG2 cells to EC50 for Trypanosoma brucei brucei trypomastigotes AnTat 1.9; type: toxicity; details: read-out: Ratio CC50/EC50
[20] = test system: CHO-K1; test: Genotoxicity in CHOK1 cells assessed as increase in micronucleated cells at 0.01 to 0.5 mM in presence or absence of S9 fraction measured after 3 hrs by Giemsa staining based micronucleus assay; type: toxicity, cell-based, Cricetulus griseus; details: chinese hamster, cho-k1, 3 h, 500 µM, dose 0.01-0.5 mM
Outline: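 CHO-K1 cells in McCoy's 5A were exposed 3 h to 0.01–0.5 mM compound, with or without 10% S9 mix, in duplicate. Cells then received cytochalasin B (3 µg/mL) for 21 h and were methanol-fixed and Giemsa-stained. Micronuclei were scored in 1000 binucleated cells per well, and CBPI and cytostasis were also determined. A χ² test was run against the negative control.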

[21] = Thermodynamic solubility of the compound in phosphate buffer at pH 7.4 incubated for 24 hrs under shaking condition by shake flask method; type: physicochemical; details: read-out: Therm_solubility
Outline: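 The miniaturized shake-flask method used 20 mM DMSO stock diluted into phosphate buffer at pH 7.4 (n = 4). Tubes were shaken 24 h at room temperature and centrifuged. Supernatant was mixed 1:1 with acetonitrile and quantified by UV, with calibration at 370 nm.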

[22] = Toxicity in Swiss mouse assessed as lesions on heart at 100 mg/kg, po administered once daily for 5 days; type: organism-based; details: in vivo, 120 h, time 5 day; outline: as §1
[23] = Cmax in Swiss mouse at 100 mg/kg, po by LC-MS/MS analysis; type: ADME, organism-based; design: route oral, dose 100 mg/kg; details: in vivo; outline: as §2
[24] = Toxicity in Swiss mouse assessed as lesions on kidney at 100 mg/kg, po administered once daily for 5 days; type: organism-based; details: in vivo, 120 h, time 5 day; outline: as §1
[25] = test system: Trypanosoma brucei brucei; test: Antitrypanosomal activity against blood stream form of Trypanosoma brucei brucei S427 trypomastigotes overexpressing NTR1 assessed as inhibition of parasite growth; type: functional, organism-based; outline: as §3
[26] = Electrochemical behavior of the compound assessed as redox potential corrected toward normal hydrogen electrode by cyclic voltammetry
[27] = Half life in Swiss mouse at 100 mg/kg, po by LC-MS/MS analysis; type: ADME, organism-based; details: in vivo; outline: as §2
[28] = test system: HepG2; test: Genotoxicity in human HepG2 cells assessed as induction of DNA damage at 5 to 20 uM incubated for 2 to 72 hrs by alkaline comet assay; type: toxicity, cell-based; details: hepg2, 20 µM, dose lower 5 µM, time lower 2 hrs, dose upper 20 µM, time upper 72 hrs
Outline: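 HepG2 cells were exposed to 5, 10 and 20 µM compound for 2, 24 or 72 h. Methyl methanesulfonate was the positive control, and read-out was % DNA in tail.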

[29] = Aqueous solubility of compound; type: physicochemical; details: buffer
[30] = target: Albumin (Homo sapiens, UniProt P02768); test: Binding affinity to human albumin incubated for 4 hrs by LC-MS analysis; type: ADME; details: read-out: PB (converted)
Sequence of Albumin (P02768 whole entry): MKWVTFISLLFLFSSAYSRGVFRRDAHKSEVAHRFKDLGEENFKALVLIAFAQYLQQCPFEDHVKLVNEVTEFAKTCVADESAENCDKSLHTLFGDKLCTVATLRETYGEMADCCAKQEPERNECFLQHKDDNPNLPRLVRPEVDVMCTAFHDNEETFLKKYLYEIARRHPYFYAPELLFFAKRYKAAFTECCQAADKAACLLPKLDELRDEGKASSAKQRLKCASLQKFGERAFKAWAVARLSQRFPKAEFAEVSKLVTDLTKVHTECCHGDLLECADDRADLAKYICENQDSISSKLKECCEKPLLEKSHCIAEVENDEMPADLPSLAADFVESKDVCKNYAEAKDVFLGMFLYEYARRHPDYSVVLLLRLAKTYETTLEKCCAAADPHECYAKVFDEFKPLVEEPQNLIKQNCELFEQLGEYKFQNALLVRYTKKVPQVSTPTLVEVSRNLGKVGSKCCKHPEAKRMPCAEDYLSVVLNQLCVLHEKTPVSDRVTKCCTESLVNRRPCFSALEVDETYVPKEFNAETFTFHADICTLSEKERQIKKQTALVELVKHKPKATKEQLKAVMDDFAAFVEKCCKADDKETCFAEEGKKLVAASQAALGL

CS(=O)(=O)Cc1nc2c(Br)cc(Cl)cn2c1[N+](=O)[O-]
Papp at 4 h, 100 µM [1]: 8.42 ×10⁻⁶ cm/s
selectivity ratio [2]: 7.9
Ratio EC50 [3]: 4
EC50 [4]: > 25 µM
EC50 [5]: 5.7 µM
Activity [6]: Non-Toxic
Tmax [7]: 5 h
EC50 [8]: 65 nM
Activity [9]: Non-Toxic
Activity [10]: Non-Toxic
CL/F [11]: 0.0085 mL/min
half-life [12]: > 40 min
CC50 at 72 h [13]: 45 µM
Ratio EC50 [14]: 30
EC50 [15]: 17 nM
selectivity ratio [16]: < 1.8
AUC(0-inf) [17]: 7060 ng·h/mL
NOAEL at 120 h [18]: 100 mg/kg/day
selectivity ratio [19]: 2650
Activity [20]: Non-Toxic
solubility thermodynamic at 24 h [21]: 25.8 µM (≈ 9.51 µg/mL)
Activity [22]: Non-Toxic
Cmax [23]: 741 ng/mL
Activity [24]: Non-Toxic
EC50 [25]: 16 nM
Activity [26]: -0.6 V
half-life [27]: 462 min
Activity [28]: Non-Toxic
solubility [29]: Soluble
fraction unbound at 4 h [30]: 0.231

Source: ChEMBL document CHEMBL4765423, “Antikinetoplastid SAR study in 3-nitroimidazopyridine series: Identification of a novel non-genotoxic and potent anti-T. b. brucei hit-compound with improved pharmacokinetic properties” (Eur J Med Chem, 2020)
